Measured values as given in ChEMBL document CHEMBL4699636, “Novel 2,7-Diazaspiro[4,4]nonane Derivatives to Inhibit Mouse and Human Osteoclast Activities and Prevent Bone Loss in Ovariectomized Mice without Affecting Bone Formation” (J Med Chem, 2020).
The source made the active and inactive calls. The rule behind the calls is not given here.

Legend:
[1] = tested on: Mus musculus; assay: Antiosteoporotic activity in C57BL6/J mouse model of OVX-induced bone loss assessed as structure model index level in tibial metaphysis at 20 mg/kg, ip BID for 4 weeks by microCT analysis (1.92 +/- 0.19); format: functional; settings: dose […]
[2] = Toxicity in C57BL6/J mouse model of OVX-induced bone loss assessed as effect on bone formation by measuring mineralizing mineral apposition rate level in femoral metaphysis at 20 mg/kg, ip QD for 4 weeks by histomorphometry (1.62 +/ 0.21 um/d (lcm)); format: organism-based; settings: in vivo, 672 h
[3] = tested on: Mus musculus; assay: Antiosteoporotic activity in C57BL6/J mouse model of OVX-induced bone loss assessed as trabecular pattern factor level in tibial metaphysis at 20 mg/kg, ip QD for 4 weeks by microCT analysis (17.17 +/- 3.41 […]); format: functional
[4] = tested on: Mus musculus; assay: Antiosteoporotic activity in C57BL6/J mouse model of OVX-induced bone loss assessed as trabecular pattern factor level in tibial metaphysis at 20 mg/kg, ip BID for 4 weeks by microCT analysis (17.17 +/- 3.41 […]); format: functional
[5] = tested on: Osteoclast; assay: Inhibition of resorption activity of mouse peripheral blood cell-derived osteoclasts at 5-10 uM incubated for 48 hrs by Kossa-staining based assay; format: functional, tissue-based; settings: dose microM 5-10, time 48.0 hrs, in the assay text read “bone marrow-derived” for “peripheral blood cell-derived”
How it was run: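 Osteoclasts from C57BL/6J mouse bone marrow, M-CSF then M-CSF 30 ng/mL plus RANKL 100 ng/mL. Day-3 cells reseeded on calcium phosphate-coated wells, compound added next day in 0.5% DMSO for 48 h, 8 wells per condition. 4 wells TRAP-stained for osteoclast counts, 4 von Kossa-stained for resorbed area. Activity expressed as resorption normalized to osteoclast number.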

[6] = tested on: Mus musculus; assay: Antiosteoporotic activity in C57BL6/J mouse model of OVX-induced bone loss assessed as trabecular thickness level in femoral metaphysis at 20 mg/kg, ip BID for 4 weeks by histomorphometry (39.96 +/- 5.42 um); format: functional
How it was run: (§1)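 OVX mice, 12 weeks old, ip 20 mg/kg q.d. or b.i.d. for 4 weeks in CMC/Tween 80 vehicle. Distal right femur taken day 28. Static trabecular parameters measured on one 4-µm Masson-Goldner trichrome section, ROI 0.75 mm². n=10 per group, 9 in OVX+vehicle.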

[7] = tested on: Osteoclast (Homo sapiens); assay: Inhibition of resorption activity of human peripheral blood cell-derived osteoclasts at 1-20 uM incubated for 48 hrs by Kossa-staining based assay; settings: dose microM 1-20, time 48.0 hrs
[8] = Toxicity in C57BL6/J mouse model of OVX-induced bone loss assessed as effect on bone formation by measuring number of osteoblasts per bone surface level in femoral metaphysis at 20 mg/kg, ip QD for 4 weeks by histomorphometry (4.55 +/ 2.53 /mm); format: organism-based; settings: in vivo, 672 h; how it was run: as §1
[9] = Toxicity in C57BL6/J mouse model of OVX-induced bone loss assessed as effect on bone formation by measuring bone formation rate per trabecular bone surface level in femoral metaphysis at 20 mg/kg, ip QD for 4 weeks by histomorphometry ([…]); format: organism-based; settings: in vivo, 672 h
[10] = Toxicity in C57BL6/J mouse model of OVX-induced bone loss assessed as effect on osteoclast numbers per bone perimeter at 20 mg/kg, IP QD for 4 weeks; format: organism-based; settings: in vivo, 672 h; how it was run: as §1
[11] = tested on: Mus musculus; assay: Antiosteoporotic activity in C57BL6/J mouse model of OVX-induced bone loss assessed as trabecular separation level in femoral metaphysis at 20 mg/kg, ip QD for 4 weeks by histomorphometry (319.80 +/- 106.52 um); format: functional; how it was run: as §1
[12] = tested on: Mus musculus; assay: Antiosteoporotic activity in C57BL6/J mouse model of OVX-induced bone loss assessed as serum CTX-1 level […] at 20 mg/kg, ip QD for 4 weeks (165.38 +/- 54.93 %); format: functional
[13] = molecular target: Triple functional domain protein (Homo sapiens) (UniProt O75962); assay: Inhibition of C-terminal 6-histidine tagged human TRIOGEF1 (R1232 to T1550 residues) expressed in Escherichia coli assessed as reduction in nucleotide exchange efficiency at 20 to 60 uM by N-methylanthraniloyl-GDP fluorescence based nucleotide exchange assay; settings: dose microM 20-60
How it was run: (§2)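 Mant-GDP-loaded His-tagged human RAC1 at 2.0 µM with 100 nM DOCK5 (residues 1212-1642) or TRIOGEF1 (R1232-T1550), both E. coli-expressed. Buffer: 50 mM Tris pH 8, 300 mM NaCl, 2 mM MgCl2, 1 mM DTT, 1% DMSO, 25 °C. Reaction started with 100 µM GTP. Fluorescence decay read at ex 360/em 440 nm, kobs by single-exponential fit, compound at 0, 20 or 60 µM, duplicates, as % of activity.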

[14] = tested on: Mus musculus; assay: Antiosteoporotic activity in C57BL6/J mouse model of OVX-induced bone loss assessed as trabecular number level in femoral metaphysis at 20 mg/kg, ip QD for 4 weeks by histomorphometry (2.99 +/- 0.80 /mm); format: functional; how it was run: as §1
[15] = Toxicity in C57BL6/J mouse model of OVX-induced bone loss assessed as effect on bone formation by measuring mineralizing mineral apposition rate level in femoral metaphysis at 20 mg/kg, ip BID for 4 weeks by histomorphometry (1.62 +/ 0.21 um/d (lcm)); format: organism-based; settings: in vivo, 672 h
[16] = Toxicity in C57BL6/J mouse model of OVX-induced bone loss assessed as effect on body weight at 20 mg/kg, IP BID for 4 weeks; format: organism-based; settings: in vivo, 672 h
How it was run: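 Body weight tracked in 12-week-old OVX C57BL6/J mice during 4 weeks of ip 20 mg/kg q.d. or b.i.d. dosing in 0.485% carboxymethylcellulose/3% Tween 80, 10 mL/kg.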

[17] = molecular target: Dedicator of cytokinesis protein 5 (Homo sapiens, UniProt Q9H7D0); assay: Inhibition of C-terminal 6-histidine tagged human DOCK5 (1212 to 1642 residues) expressed in Escherichia coli assessed as reduction in nucleotide exchange efficiency at 20 to 60 uM by N-methylanthraniloyl-GDP fluorescence based nucleotide exchange assay; settings: dose microM 20-60; how it was run: as §2
[18] = tested on: Osteoclast (Homo sapiens); assay: Toxicity in human peripheral blood cell-derived osteoclasts assessed as reduction in osteoclasts number up to 20 uM incubated for 48 hrs by TRAP-staining based assay

Sequence of Dedicator of cytokinesis protein 5 (Q9H7D0 whole entry, the tested form may be a part): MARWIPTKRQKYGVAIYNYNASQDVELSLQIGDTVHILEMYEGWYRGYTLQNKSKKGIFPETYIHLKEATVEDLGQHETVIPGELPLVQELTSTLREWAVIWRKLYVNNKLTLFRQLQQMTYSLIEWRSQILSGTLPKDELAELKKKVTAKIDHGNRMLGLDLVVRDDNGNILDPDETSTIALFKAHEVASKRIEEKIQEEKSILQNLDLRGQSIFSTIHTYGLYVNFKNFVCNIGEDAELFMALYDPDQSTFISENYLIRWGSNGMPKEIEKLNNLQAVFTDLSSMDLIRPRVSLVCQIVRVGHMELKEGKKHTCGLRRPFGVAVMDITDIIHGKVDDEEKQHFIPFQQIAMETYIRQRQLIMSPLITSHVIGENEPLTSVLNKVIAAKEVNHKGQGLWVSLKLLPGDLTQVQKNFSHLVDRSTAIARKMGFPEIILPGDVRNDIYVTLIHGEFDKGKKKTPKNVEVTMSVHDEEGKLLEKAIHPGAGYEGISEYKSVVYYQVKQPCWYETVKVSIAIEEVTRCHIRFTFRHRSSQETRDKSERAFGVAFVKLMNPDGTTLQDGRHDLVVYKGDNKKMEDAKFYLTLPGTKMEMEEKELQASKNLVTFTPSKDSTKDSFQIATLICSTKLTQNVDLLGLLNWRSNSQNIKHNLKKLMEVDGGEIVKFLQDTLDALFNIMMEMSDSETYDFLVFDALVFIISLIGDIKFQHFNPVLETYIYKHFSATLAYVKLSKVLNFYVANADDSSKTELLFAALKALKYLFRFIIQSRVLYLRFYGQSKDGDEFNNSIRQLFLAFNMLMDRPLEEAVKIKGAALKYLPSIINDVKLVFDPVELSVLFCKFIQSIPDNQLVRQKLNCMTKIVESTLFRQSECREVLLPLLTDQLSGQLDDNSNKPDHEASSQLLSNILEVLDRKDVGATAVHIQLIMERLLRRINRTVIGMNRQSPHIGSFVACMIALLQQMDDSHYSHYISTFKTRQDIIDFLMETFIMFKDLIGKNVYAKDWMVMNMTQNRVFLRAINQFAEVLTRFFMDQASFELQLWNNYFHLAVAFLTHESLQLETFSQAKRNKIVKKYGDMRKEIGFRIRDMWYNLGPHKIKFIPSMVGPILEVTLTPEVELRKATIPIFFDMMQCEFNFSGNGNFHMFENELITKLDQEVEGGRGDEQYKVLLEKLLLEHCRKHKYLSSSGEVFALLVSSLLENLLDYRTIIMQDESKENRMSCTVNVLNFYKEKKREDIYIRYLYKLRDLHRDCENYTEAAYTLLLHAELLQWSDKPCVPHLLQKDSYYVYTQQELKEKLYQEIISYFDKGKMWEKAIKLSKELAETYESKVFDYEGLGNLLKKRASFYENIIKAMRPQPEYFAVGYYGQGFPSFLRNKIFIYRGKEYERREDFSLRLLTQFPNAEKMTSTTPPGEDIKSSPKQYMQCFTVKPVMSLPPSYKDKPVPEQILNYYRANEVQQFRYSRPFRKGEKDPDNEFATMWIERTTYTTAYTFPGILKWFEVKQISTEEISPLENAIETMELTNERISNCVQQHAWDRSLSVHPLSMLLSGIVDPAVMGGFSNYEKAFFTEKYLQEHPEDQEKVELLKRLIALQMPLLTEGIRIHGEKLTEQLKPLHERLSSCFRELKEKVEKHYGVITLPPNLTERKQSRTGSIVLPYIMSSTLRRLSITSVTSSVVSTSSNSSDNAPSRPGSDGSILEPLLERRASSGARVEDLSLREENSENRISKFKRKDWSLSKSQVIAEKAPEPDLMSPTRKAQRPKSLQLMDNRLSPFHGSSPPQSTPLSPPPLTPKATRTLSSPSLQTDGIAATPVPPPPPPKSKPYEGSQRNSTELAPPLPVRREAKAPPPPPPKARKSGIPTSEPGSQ

O=S1(=O)N(c2ccccc2)C[C@H](O)[C@]12CCN(Cc1ccc(Cl)cc1)C2 (racemic)
Activity_index [1]: 1.48 | Activity [2]: 1.82 micrometer/day | Activity [3]: 13.7 1/mm | Activity [4]: 6.51 1/mm | inhibition [5]: Active | Activity [6]: 47.2 µm | inhibition [7]: Active | Activity [8]: 2.96 /millimeter | Activity [9]: 184.98 um3/um2/yr | Activity [10]: Non-Toxic | Activity [11]: 318.42 um | Activity [12]: 153.3% | inhibition [13]: inactive | Activity [14]: 2.83 /millimeter | Activity [15]: 1.65 micrometer/day | Activity [16]: Non-Toxic | inhibition [17]: 45% | Activity [18]: Non-Toxic
